Cytotoxicity data for 71 compounds are collected here from ChEMBL document CHEMBL4513216, “Probing the Open Global Health Chemical Diversity Library for Multistage-Active Starting Points for Next-Generation Antimalarials” (ACS Infect Dis, 2020).

A short description of this data set: Toxicity liver stage against HepG2, at 10uM. The format is cell-based. More on the design: test concentration 10 uM, cell line HepG2-A16-CD81EGFP. The note with it: human, HepG2-A16-CD81EGFP cells; read-out: INHIBITION
In outline:
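Uninfected HepG2-A16-CD81EGFP cells, 3 × 10^3 per well, 1536-well, plated on prespotted compound at 10 μM final, parasite-free screening media added to match infected plates; puromycin 10 μM positive, DMSO 0.5% negative; run in parallel with 48 h PbLuc assay at 37 °C, 5% CO2; viability by CellTiter-Glo luminescence, normalized to controls.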
Take `CSCC1CCN(C(=O)c2ccccc2NCc2cccnc2)C1` (stereo unspecified): the cytotoxicity at 10 µM is -3.33%.
Take `COCC1CN(Cc2csc(C)n2)Cc2nccn2C1` (stereo unspecified): the cytotoxicity at 10 µM was 3.16%.
The result for `CCCN(C(=O)CNC1CCc2ncnn2C1)C1=CCCCC1` (stereo unspecified) reads 1.76%.
The result for `Cc1nc(C)n(CC2CCCN2Cc2nc(-c3ccco3)no2)n1` (stereo unspecified) reads -4.39%; that for `c1cnc2c(C3CCN(Cc4ccsc4)CC3)n[nH]c2n1`, 1.34%; that for `Cc1n[nH]c(C)c1NC(=O)CCc1cccc(C2CCCN(C)C2)n1` (stereo unspecified), -6.19%.
`CCc1nc(C2CCCN2Cc2ccn(C)c(=O)c2)no1` (stereo unspecified): the cytotoxicity at 10 µM was -4.25%.
The result for `CC(Cn1cncn1)NC1CCN(Cc2cccc(O)c2)CC1` (stereo unspecified) reads 2.64%; that for `Cc1nc(N2CCN(C(=O)c3ccc(O)cc3)CC2)c2cnn(C)c2n1`, -4.91%; that for `Cc1cccc(C)c1CNC1(CCO)CCOCC1`, 1.93%.
Turning to `CC1(C)COCCN1C(=O)CCc1nc(-c2ccc(Cl)cc2)no1`, the cytotoxicity at 10 µM was found to be 25.4%.
For `CCCc1nc(C)cc(N2CCNC(C(=O)NCc3cccnc3)C2)n1` (stereo unspecified) the value was -7%; for `Cc1nn(C)c(C)c1C1CCCN1Cc1nc2ccccc2n1C` (stereo unspecified), -14.4%; for `Cc1ncsc1C(=O)N1CCN(CCC(C)C)CC1`, 9.34%.
For `CCCS(=O)(=O)N1CCC(n2nc(-c3cc(C)oc3C)ccc2=O)CC1` the value was 14.6%; for `CN(C)C(=O)COC1COC2(CCN(CC3CC3)CC2)C1` (stereo unspecified), -108%.
In the case of `OCCNc1nccc(-c2c[nH]nc2-c2cccnc2)n1`, the cytotoxicity at 10 µM is -8.22%.
The result for `N#Cc1ccsc1N1CCC(Sc2ncc[nH]2)C1=O` (stereo unspecified) reads 2.72%.
Consider `c1ccc(-c2nnc(CNCCn3cccn3)o2)cc1`, for which the cytotoxicity at 10 µM is -10.7%.
As to `CCc1nnc2n1CCN(Cc1csc(-c3ccccc3F)n1)C2`, the cytotoxicity at 10 µM is -4.49%.
The result for `CCOCCn1nc(C)cc1C(=O)N1CC[C@@](O)(COC)C(C)(C)C1` reads -1.66%; that for `COc1ccc(OCc2cc(C(=O)N3CCC(O)CC3)n[nH]2)c(Cl)c1`, -1.69%; that for `CN(C)CC(=O)N1CCN(c2cc(N3CCCC3CO)ncn2)CC1` (stereo unspecified), -4.19%.
As for `COCCNC(=O)C1CCCN(c2ccc3nncn3n2)C1` (stereo unspecified), the cytotoxicity at 10 µM is -0.302%.
For `CCc1nc2c(c(N(C)Cc3nncn3CCOC)n1)CCNCC2` the value was -7.63%.
For `Cc1ccc(-c2nc(CN3CCc4c(ncn4C)C3)cs2)o1` the value was -11.3%.
The result for `Cc1ccc(C(=O)N2CCN(c3ncnc4nc(N)ccc34)CC2)o1` reads 7.55%; that for `COc1cc(C2SCC(=O)Nc3[nH]ncc32)c(OC)c2c1OCO2` (stereo unspecified), 6.63%.
For the compound `CN(C)C(=O)CNC(=O)Nc1cccc(Cl)c1SC(F)F`, the cytotoxicity at 10 µM was determined as 1.31%.
For `O=C(CCO)N1CC[C@@H]2CN(C(=O)c3ccco3)CCO[C@@H]2C1` the value was -72.6%; for `O=C(NCCc1ccc(F)cc1)C1CN(C(=O)Cn2cncn2)C1`, 3.54%.
For `CN(CCCc1cc(-c2ccc(F)cc2)n(C)n1)CC(=O)NC(N)=O`, the cytotoxicity at 10 µM amounted to 1.04%.
The result for `c1cc(-c2nn3c(CN4CCOCC4)nnc3s2)ccn1` reads 11%.
For `CCNC(=O)N1CCc2ccc(NC(=O)NCc3ccsc3)cc21`, the cytotoxicity at 10 µM was -11.8%.
The result for `COC(=O)c1ccc2ccn(CC3CCCCO3)c(=O)c2c1` (stereo unspecified) reads -0.551%.
As to `COCc1ccccc1CNC(=O)CNc1cccc(Cl)c1OC`, the cytotoxicity at 10 µM was 6.39%.
As to `Cc1cccc(N2CCN(C(=O)CCc3c(C)noc3Cl)CC2)c1`, the cytotoxicity at 10 µM is -9.73%.
The result for `COc1cccc(S(=O)(=O)CCN2CCN(CCO)CC2)c1` reads 0.878%; that for `Cc1nn(C)c(C)c1S(=O)(=O)N1C[C@@H]2C[C@@H](C)O[C@@H]2C1`, 0.788%.
`CC(C)c1nc(-c2cc(C(=O)NCCN(C)C)c3ccccn23)cs1`: the cytotoxicity at 10 µM worked out at 4.77%.
The result for `CC(=O)c1ccc(C(=O)N2C[C@H]3CC[C@@H](C2)N(CC2CCC2)C3)s1` reads -5.79%; that for `O=C(Nc1ccnn1Cc1ccccc1Cl)C1CCS(=O)(=O)C1` (stereo unspecified), -3.95%; that for `CS(=O)(=O)NCc1cncc2c1CCN(C(=O)c1ccccn1)C2`, 0.734%.
For `O=S(=O)(CCNC1CCc2ncnn2C1)c1ccc(Cl)cc1` (stereo unspecified) the value was -32.2%.
The result for `CCc1nc(CNc2ccc(F)c(F)c2)no1` reads 5.49%; that for `Cc1ccc2c(n1)N(CCN(C)C)CCN(C(=O)c1ccsc1)C2`, -57.3%.
For `CC(C)CN(Cc1nc2c(cnn2C)c(=O)[nH]1)CC(C)C`, the cytotoxicity at 10 µM was -5.36%.
The result for `Cc1nc(Nc2cnccn2)cc(C2CCCN2)n1` (stereo unspecified) reads -9.46%; that for `Cn1ncc(NCc2cc(F)cc(F)c2)c(Cl)c1=O`, 6.69%.
As for `Cc1nc[nH]c1C(=O)N1CC[C@@H](NC(=O)c2ccccn2)[C@H](O)C1`, the cytotoxicity at 10 µM was 4.61%.
On to `Cc1nn(C)c(N2CCOCC2)c1CNCc1ccc(C(C)O)cc1` (stereo unspecified), for which the cytotoxicity at 10 µM was -4.93%.
The result for `O=C(c1ccncc1)N1CCCn2c(CN3CCCC3)nnc2C1` reads -76.9%; that for `CCC(=O)NC(c1cccnc1)c1cc(C)ccc1C` (stereo unspecified), -2.8%; that for `O=C(C1=CCCC1)N1CC[C@]2(C[C@H](OCc3cccnc3)CO2)C1`, 11.7%.
The result for `Cc1cc(C)n(Cc2cc(C(=O)N3CCCC3c3nccs3)n[nH]2)n1` (stereo unspecified) reads -5.08%.
The result for `CCN1CCCC(c2c(-c3ccccc3)ncn2Cc2csc(N)n2)C1` (stereo unspecified) reads -0.386%; that for `Fc1cc(CN2CCCC2Cn2cncn2)c2ncccc2c1` (stereo unspecified), -14.1%; that for `O=C(NCCCn1nc2ccccn2c1=O)Nc1ccccc1Cl`, -22.3%.
In the case of `O=C(NC1CC1)[C@@H]1C[C@@H]2CCN(Cc3ccccc3)C[C@@H]2O1`, the cytotoxicity at 10 µM was -65.8%.
For `COC(=O)c1ccc(N(C(=O)c2cscn2)C(C)C)c(C)c1` the value was 1.7%; for `Cc1nc(CO[C@H]2CN(Cc3ccccn3)[C@@H]3CCCO[C@H]23)cs1`, 1.33%.
The result for `Cc1ccc(C(=O)N2CCC3(CCN(c4ccsc4)C3=O)C2)cn1` (stereo unspecified) reads -127%; that for `Cc1cncnc1C1CCN(CC2CC2)CC1`, -1.06%.
For `CC(C)CC(=O)N1CCCC2(CC(C(=O)Nc3ccccc3)=NO2)C1` (stereo unspecified) the value was 1.46%; for `CCN1N=C(C(=O)N2CCCC(c3noc(C)n3)C2)CCC1=O` (stereo unspecified), -12.9%.
On to `O=S(=O)(Cc1ccccc1CN1CC[C@H](CO)[C@H](O)C1)c1ccccc1`, for which the cytotoxicity at 10 µM was -18.2%.
For `c1cc(-c2cn[nH]c2)ccc1CN1CCCCC1` the value was 1.58%.
For `CN(Cc1ccccn1)c1nccc(N2CCN[C@H]3CS(=O)(=O)C[C@H]32)n1` the value was 10.5%.
The result for `O=C1CCCN1CC1CCCCN1C(=O)Nc1cccnc1` (stereo unspecified) reads -0.123%.
Take `CNS(=O)(=O)c1ccc(F)c(C(=O)NCc2ccnc(OC)c2)c1`: the cytotoxicity at 10 µM is -9.8%.
For `CC(=O)N1CCC(N2CCOC[C@H]2c2nc(C(C)(C)C)c[nH]2)CC1` the value was 6.51%.
